Source: ChEMBL document CHEMBL2401667, “Synthesis of N-substituted acyclic β-amino acids and their investigation as GABA uptake inhibitors” (Eur J Med Chem, 2013)

Key:
[1] = target: Sodium- and chloride-dependent GABA transporter 1 (Homo sapiens, UniProt P30531); experiment: Inhibition of GABA uptake at GAT-1 (unknown origin)
GABA transporter 2 = target: T1, GABA transporter 2 (Mus musculus, UniProt P31651); experiment: Inhibition of GABA uptake at murine BGT-1 expressed in HEK293 cells; assay type: cell-based
T1 sequence (P31651 whole entry): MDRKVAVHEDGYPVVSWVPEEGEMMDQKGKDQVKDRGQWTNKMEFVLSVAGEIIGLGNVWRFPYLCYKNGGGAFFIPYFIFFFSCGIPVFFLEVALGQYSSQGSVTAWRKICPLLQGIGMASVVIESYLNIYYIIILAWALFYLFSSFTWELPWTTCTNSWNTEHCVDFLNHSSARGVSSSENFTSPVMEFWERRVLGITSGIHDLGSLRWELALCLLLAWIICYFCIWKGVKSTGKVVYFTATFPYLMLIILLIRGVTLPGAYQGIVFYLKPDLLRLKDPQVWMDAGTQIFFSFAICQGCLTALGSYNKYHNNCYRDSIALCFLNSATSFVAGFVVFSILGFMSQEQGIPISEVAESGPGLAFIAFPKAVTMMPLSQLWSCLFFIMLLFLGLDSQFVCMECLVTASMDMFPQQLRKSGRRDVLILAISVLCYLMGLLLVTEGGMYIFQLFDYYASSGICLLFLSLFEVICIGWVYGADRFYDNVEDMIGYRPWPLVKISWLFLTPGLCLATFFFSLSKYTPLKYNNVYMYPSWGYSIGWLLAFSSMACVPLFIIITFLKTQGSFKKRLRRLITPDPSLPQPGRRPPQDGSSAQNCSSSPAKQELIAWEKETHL

[2] = target: Sodium- and chloride-dependent GABA transporter 1 (Mus musculus, UniProt P31648); experiment: Inhibition of GABA uptake at murine GAT-1 expressed in HEK293 cells; assay type: cell-based
[3] = Inhibition of GABA uptake at GAT-1 in porcine frontal cortex P2B fraction; assay type: tissue-based, Sus scrofa
Method in brief: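 Uptake assay on a P2B membrane preparation from porcine frontal cortex, which predominantly addresses the GAT1 subtype.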

[4] = Inhibition of GABA uptake at GAT-3 in porcine brain stem P2C fraction; design: species or system Sus scrofa
Method in brief: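 Uptake assay on a P2C membrane preparation from porcine brainstem, which predominantly addresses the GAT3 subtype.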

[5] = target: T2, GABA transporter 3 (Mus musculus) (UniProt P31649); experiment: Remaining GABA uptake at murine GAT-2 expressed in HEK293 cells at 100 uM relative to control
T2 sequence (whole entry): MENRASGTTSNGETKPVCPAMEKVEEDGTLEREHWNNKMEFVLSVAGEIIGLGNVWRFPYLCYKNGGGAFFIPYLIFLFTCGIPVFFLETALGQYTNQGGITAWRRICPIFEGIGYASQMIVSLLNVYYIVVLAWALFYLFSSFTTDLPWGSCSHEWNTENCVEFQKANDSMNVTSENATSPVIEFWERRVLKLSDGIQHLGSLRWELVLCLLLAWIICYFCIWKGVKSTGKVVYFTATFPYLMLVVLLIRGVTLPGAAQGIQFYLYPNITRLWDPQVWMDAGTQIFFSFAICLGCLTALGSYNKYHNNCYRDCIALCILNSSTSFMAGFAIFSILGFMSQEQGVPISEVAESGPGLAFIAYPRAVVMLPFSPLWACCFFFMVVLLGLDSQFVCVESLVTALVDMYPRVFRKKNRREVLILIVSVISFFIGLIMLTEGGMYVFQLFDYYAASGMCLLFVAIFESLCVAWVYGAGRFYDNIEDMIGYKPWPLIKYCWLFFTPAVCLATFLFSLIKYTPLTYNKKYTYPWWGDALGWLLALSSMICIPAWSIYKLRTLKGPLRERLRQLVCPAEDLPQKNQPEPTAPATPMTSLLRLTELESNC

[6] = target: T3, GABA transporter 2 (Mus musculus) (UniProt P31651); experiment: Remaining GABA uptake at murine BGT-1 expressed in HEK293 cells at 100 uM relative to control
T3 sequence (whole entry): T1 sequence (P31651 whole entry)

[7] = target: Sodium- and chloride-dependent GABA transporter 1 (Mus musculus) (UniProt P31648); experiment: Remaining GABA uptake at murine GAT-1 expressed in HEK293 cells at 100 uM relative to control
GABA transporter 4 = target: T4, GABA transporter 4 (Mus musculus, UniProt P31650); experiment: Inhibition of GABA uptake at murine GAT-3 expressed in HEK293 cells; assay type: cell-based
T4 sequence (P31650 whole entry): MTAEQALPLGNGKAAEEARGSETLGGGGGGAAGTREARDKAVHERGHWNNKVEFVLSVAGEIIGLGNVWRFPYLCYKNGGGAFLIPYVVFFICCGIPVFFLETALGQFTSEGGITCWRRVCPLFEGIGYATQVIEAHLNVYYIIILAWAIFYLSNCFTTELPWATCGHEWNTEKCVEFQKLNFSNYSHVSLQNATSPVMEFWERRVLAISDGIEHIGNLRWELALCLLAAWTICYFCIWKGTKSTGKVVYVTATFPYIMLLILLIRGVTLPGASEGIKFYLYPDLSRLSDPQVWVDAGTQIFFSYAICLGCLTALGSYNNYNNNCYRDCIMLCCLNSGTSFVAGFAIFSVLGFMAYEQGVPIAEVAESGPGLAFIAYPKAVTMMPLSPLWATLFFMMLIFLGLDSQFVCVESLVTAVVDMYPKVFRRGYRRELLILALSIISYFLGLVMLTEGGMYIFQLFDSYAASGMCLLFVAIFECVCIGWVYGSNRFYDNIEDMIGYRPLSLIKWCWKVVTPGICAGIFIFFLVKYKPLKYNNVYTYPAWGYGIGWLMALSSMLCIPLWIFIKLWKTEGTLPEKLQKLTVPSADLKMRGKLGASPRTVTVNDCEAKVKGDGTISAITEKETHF

GABA transporter 3 = target: T5, GABA transporter 3 (Mus musculus, UniProt P31649); experiment: Inhibition of GABA uptake at murine GAT-2 expressed in HEK293 cells; assay type: cell-based
T5 sequence (P31649 whole entry): T2 sequence (whole entry)

[8] = target: T3, GABA transporter 2 (Mus musculus); experiment: Remaining GABA uptake at murine BGT-1 expressed in HEK293 cells at 1 mM relative to control

Chain of Sodium- and chloride-dependent GABA transporter 1 (Homo sapiens, UniProt P30531) (P30531 whole entry): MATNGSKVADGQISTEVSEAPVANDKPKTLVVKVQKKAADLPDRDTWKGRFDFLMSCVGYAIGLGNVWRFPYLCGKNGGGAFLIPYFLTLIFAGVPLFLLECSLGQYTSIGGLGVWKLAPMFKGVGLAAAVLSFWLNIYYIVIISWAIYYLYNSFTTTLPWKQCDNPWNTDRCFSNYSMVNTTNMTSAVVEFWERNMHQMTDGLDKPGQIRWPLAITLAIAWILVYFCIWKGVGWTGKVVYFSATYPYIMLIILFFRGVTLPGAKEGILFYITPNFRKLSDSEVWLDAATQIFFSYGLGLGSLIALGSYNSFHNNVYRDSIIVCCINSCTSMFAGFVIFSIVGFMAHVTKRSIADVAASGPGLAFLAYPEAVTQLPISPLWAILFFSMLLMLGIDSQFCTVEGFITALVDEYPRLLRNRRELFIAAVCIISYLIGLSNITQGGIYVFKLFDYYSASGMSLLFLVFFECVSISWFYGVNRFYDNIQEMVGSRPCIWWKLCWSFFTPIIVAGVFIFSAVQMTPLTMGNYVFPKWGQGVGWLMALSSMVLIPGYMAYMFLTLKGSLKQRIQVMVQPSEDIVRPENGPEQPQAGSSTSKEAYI

Compound	IC50 [2]	remaining GABA uptake [5]	remaining GABA uptake [6]	IC50 (GABA transporter 4)	further results
O=C(O)[C@@H]1CCCN(CCOCCN2c3ccccc3CCc3ccccc32)C1	–	–	–	–	IC50 [1]: 39.8 µM
O=C(O)[C@@H]1CCCN(CCOCCN2c3ccccc3Sc3ccccc32)C1	–	–	–	–	IC50 [1]: 0.309 µM
O=C(O)[C@@H]1CCCN(CCOCCN2c3ccccc3C=Cc3ccccc32)C1	–	–	–	–	IC50 [1]: 0.646 µM
COc1ccc(C(/C=C/CN2CCC[C@H](C(=O)O)C2)(c2ccc(OC)cc2)c2ccc(OC)cc2)cc1	39.8 µM	–	–	–	IC50 (GABA transporter 2): 38 µM
Cl.O=C(O)CCNCCC=C(c1ccccc1)c1ccccc1	–	–	–	–	pIC50 [3]: 3.94; pIC50 [4]: 3.36
O=C(O)CCNCCOCCN1c2ccccc2Sc2ccccc21	35.5 µM	50%	88%	–	–
COc1ccc(C(OCCNCCC(=O)O)(c2ccc(OC)cc2)c2ccc(OC)cc2)cc1	–	40%	55%	42.7 µM	remaining GABA uptake [7]: 57%
COc1ccc(C(OCCN2CCC[C@H](C(=O)O)C2)(c2ccc(OC)cc2)c2ccc(OC)cc2)cc1	–	–	–	–	IC50 (GABA transporter 2): 30.9 µM
CC(CC(=O)O)NCCC=C(c1ccccc1)c1ccccc1 (racemic)	4.57 µM	82%	86%	–	–
CC(CC(=O)O)NCCOCCN1c2ccccc2Sc2ccccc21 (racemic)	8.71 µM	–	74%	–	IC50 (GABA transporter 3): 40.7 µM
NCCC(=O)O [BETA-ALANINE]	2820 µM	–	–	34.7 µM	IC50 (GABA transporter 2): 331 µM; IC50 (GABA transporter 3): 21.9 µM

The next lines start with results.

IC50 [2]	remaining GABA uptake [5]	remaining GABA uptake [6]	IC50 (GABA transporter 4)	Compound	further results
20.4 µM	55%	85%	–	O=C(O)CCNCCOCCN1c2ccccc2CCc2ccccc21	–
–	94%	47%	–	COc1ccc(C(/C=C/CNCCC(=O)O)(c2ccc(OC)cc2)c2ccc(OC)cc2)cc1	remaining GABA uptake [7]: 77%
–	87%	85%	–	O=C(O)CCNCCOCCN1c2ccccc2C=Cc2ccccc21	remaining GABA uptake [7]: 56%
50.1 µM	–	–	83.2 µM	CC(N)CC(=O)O (racemic)	IC50 (GABA transporter 2): 813 µM; IC50 (GABA transporter 3): 46.8 µM
13.2 µM	–	–	339 µM	CC(CC(=O)O)NCCOCCN1c2ccccc2CCc2ccccc21 (racemic)	remaining GABA uptake [8]: 69%; IC50 (GABA transporter 3): 214 µM
17.4 µM	84%	82%	–	CC(CC(=O)O)NCCOCCN1c2ccccc2C=Cc2ccccc21 (racemic)	–
–	48%	73%	33.9 µM	COc1ccc(C(OCCNC(C)CC(=O)O)(c2ccc(OC)cc2)c2ccc(OC)cc2)cc1 (racemic)	remaining GABA uptake [7]: 114%
–	–	47%	60.3 µM	COc1ccc(C(/C=C/CNC(C)CC(=O)O)(c2ccc(OC)cc2)c2ccc(OC)cc2)cc1 (racemic)	remaining GABA uptake [7]: 52%; IC50 (GABA transporter 3): 63.1 µM
